Data set [1] deals with Mus musculus. As to the kind of experiment: Neurotoxicity in Albino mouse at 30 mg/kg, ip after 4 hrs by RotaRod test. It counts as toxicity, organism-based. Set-up: dose 30 mg/kg, route intraperitoneal. As to conditions: in vivo. A digest of the protocol: (§1)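 Phase I protocol of the NINCDS antiepileptic drug development programme in albino mice, covering MES, subcutaneous pentylenetetrazole (metrazol) and rotarod neurotoxicity. Doses were 30, 100 and 300 mg/kg, read at 1/2 h and 4 h. One animal per dose and time point, scored as 0/1 (no activity) or 1/1 (noticeable activity).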

In data set [2] the test system is Mus musculus. As to the kind of experiment: Neurotoxicity in Albino mouse at 100 mg/kg, ip after 4 hrs by RotaRod test. Format: toxicity, organism-based. More on the design: dose 100 mg/kg, route intraperitoneal. As to conditions: in vivo. In outline: as §1
(In general: Falling from the rotarod earlier than controls is read as motor impairment.)

The test system of data set [3] is Mus musculus. As to the kind of experiment: Neurotoxicity in Albino mouse at 300 mg/kg, ip after 4 hrs by RotaRod test. Particulars: in vivo. It counts as toxicity, organism-based. More on the design: dose 300 mg/kg, route intraperitoneal. In outline: as §1
The test system of data set [4] is Mus musculus. As to the kind of experiment: Anticonvulsant activity against metrazole-induced seizures in Albino mouse at 100 mg/kg, ip after 30 mins by scMet assay. Format: functional, organism-based. Set-up: dose 100 mg/kg. In outline: as §1
Data set [5] concerns Mus musculus. As to the kind of experiment: Antidepressant activity in Albino mouse assessed as duration of immobility at 10 mg/kg, ip by forced-swimming test. It counts as functional. Particulars: route intraperitoneal. In outline: (§2)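 Porsolt forced-swim test in albino mice. Drug given ip at 0.5 ml/20 g body weight, 1 h before testing. Controls received 1% aqueous Tween 80. Each mouse was placed singly in a water-filled Plexiglas cylinder for 6 min. Immobility (floating upright with only slight movements to stay afloat) was timed over the last 4 min.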

In data set [6] the test system is Mus musculus. As to the kind of experiment: Antidepressant activity in Albino mouse assessed as duration of immobility at 10 mg/kg, ip by forced-swimming test relative to control. Format: functional. Particulars: route intraperitoneal. A digest of the protocol:
as §2

For data set [7], the system named is Mus musculus. As to the kind of experiment: Anticonvulsant activity in Albino mouse by MES test at 30mg/kg, ip after 30 mins. Format: functional, organism-based. A digest of the protocol: as §1
Data set [8] concerns Mus musculus. As to the kind of experiment: Anticonvulsant activity in Albino mouse by MES test at 100 mg/kg, ip after 30 mins. More on the design: dose 100 mg/kg. It counts as functional, organism-based. In outline:
as §1

The subject of data set [9] is Mus musculus. As to the kind of experiment: Anticonvulsant activity in Albino mouse by MES test at 300 mg/kg, ip after 30 mins. More on the design: dose 300 mg/kg. It counts as functional, organism-based. A digest of the protocol: as §1
Data set [10] relates to Mus musculus. As to the kind of experiment: Anticonvulsant activity against metrazole-induced seizures in Albino mouse at 30 mg/kg, ip after 30 mins by scMet assay. It counts as functional, organism-based. More on the design: dose 30 mg/kg. A digest of the protocol:
as §1

Data set [11] concerns Mus musculus. As to the kind of experiment: Anticonvulsant activity against metrazole-induced seizures in Albino mouse at 300 mg/kg, ip after 30 mins by scMet assay. It counts as functional, organism-based. More on the design: dose 300 mg/kg. In outline: as §1
For data set [12], the system named is Mus musculus. As to the kind of experiment: Anticonvulsant activity in Albino mouse at 30 mg/kg, ip after 4 hrs by MES test. Format: functional, organism-based. Set-up: dose 30 mg/kg. In outline: as §1
Data set [13] deals with Mus musculus. As to the kind of experiment: Anticonvulsant activity in Albino mouse at 100 mg/kg, ip after 4 hrs by MES test. It counts as functional, organism-based. Set-up: dose 100 mg/kg. In outline: as §1
In data set [14] the test system is Mus musculus. As to the kind of experiment: Anticonvulsant activity in Albino mouse at 300 mg/kg, ip after 4 hrs by MES test. Format: functional, organism-based. More on the design: dose 300 mg/kg. In outline:
as §1

The subject of data set [15] is Mus musculus. As to the kind of experiment: Anticonvulsant activity against metrazole-induced seizures in Albino mouse at 30 mg/kg, ip after 4 hrs by scMet. More on the design: dose 30 mg/kg. Format: functional, organism-based. A digest of the protocol: as §1
For data set [16], the system named is Mus musculus. As to the kind of experiment: Anticonvulsant activity against metrazole-induced seizures in Albino mouse at 100 mg/kg, ip after 4 hrs by scMet assay. Format: functional, organism-based. More on the design: dose 100 mg/kg. In outline:
as §1

The test system of data set [17] is Mus musculus. As to the kind of experiment: Anticonvulsant activity against metrazole-induced seizures in Albino mouse at 300 mg/kg, ip after 4 hrs by scMet assay. It counts as functional, organism-based. Set-up: dose 300 mg/kg. A digest of the protocol: as §1
Data set [18] relates to Mus musculus. As to the kind of experiment: Neurotoxicity in Albino mouse at 30 mg/kg, ip after 30 mins by RotaRod test. Format: toxicity, organism-based. More on the design: dose 30 mg/kg, route intraperitoneal. Particulars: in vivo, 0.5 h. A digest of the protocol:
as §1

Data set [19] concerns Mus musculus. As to the kind of experiment: Neurotoxicity in Albino mouse at 100 mg/kg, ip after 30 mins by RotaRod test. It counts as toxicity, organism-based. Particulars: in vivo, 0.5 h. More on the design: dose 100 mg/kg, route intraperitoneal. In outline: as §1
Data set [20] relates to Mus musculus. As to the kind of experiment: Neurotoxicity in Albino mouse at 300 mg/kg, ip after 30 mins by RotaRod test. Format: toxicity, organism-based. Set-up: dose 300 mg/kg, route intraperitoneal. As to conditions: in vivo, 0.5 h. In outline:
as §1

The record followed here is ChEMBL document CHEMBL1143773, “Synthesis and studies on antidepressant and anticonvulsant activities of some 3-(2-furyl)-pyrazoline derivatives” (Eur J Med Chem, 2007).

SMILES strings stand for the structures. Calls of active or inactive are those of the source. No cut-off for these calls is given here.

Regarding `S=C(Nc1ccccc1)N1N=C(c2ccco2)CC1c1ccco1` (stereo not given), the Activity result in [1] is recorded as “Not Active”; in data set [2], “Not Active”; in [3] it was “Not Active”; in data set [5] it was 181 s; in data set [6], -13.81%; in data set [18] it was “Not Active”. In addition, the Activity result in data set [19] and in data set [20] was “Not Active” in each case. Moreover, the result in [4] and in data set [11] was Active. In addition, the outcome in [7], in [8], in [9], in [10], in data set [12] and in [13] was inactive. Also, the result in [14], in data set [15], in [16] and in data set [17] was inactive.

For `NC(=S)N1N=C(c2ccco2)CC1c1ccccc1` (stereo not given), the Activity result is “Not Active” in [1]; “Not Active” in [2]; “Not Active” in [3]; 202 s in data set [5]; 3.81% in data set [6]; “Not Active” in data set [18]. Also, the Activity entry in data set [19] and in data set [20] was “Not Active” throughout. Further, the result in data set [4], in data set [7], in [8], in [9], in [10] and in [11] was inactive. The outcome in data set [12], in data set [13], in data set [14], in data set [15], in [16] and in data set [17] was inactive.

For the compound `CCNC(=S)N1N=C(c2ccco2)CC1c1ccco1` (stereo not given), the Activity entry in data set [1] is reported as “Not Active”; in data set [2], “Not Active”; in [3], “Not Active”; in [5] it was 211 s; in data set [6], 0.48%; in data set [18], “Not Active”. The Activity entry in data set [19] and in data set [20] was “Not Active” throughout. Also, the result in [4], in data set [10], in data set [11] and in [17] was Active. In addition, the result in data set [7], in data set [8], in data set [9], in data set [12], in data set [13] and in [14] was inactive. Besides, the result in data set [15] and in data set [16] was inactive.

In the case of `C=CCNC(=S)N1N=C(c2ccco2)CC1c1ccco1` (stereo not given), the Activity result is “Not Active” in data set [1]; “Not Active” in [2]; “Not Active” in data set [3]; 144 s in data set [5]; -31.42% in [6]; “Not Active” in data set [18]. The Activity result in data set [19] and in [20] was “Not Active” each time. Besides, the result in data set [4], in [7], in data set [8], in [9], in data set [10] and in data set [11] was inactive. The result in data set [12] and in data set [15] was inactive. Also, the outcome in data set [13], in data set [14], in [16] and in data set [17] was Active.
